The list is not random: actives were taken first. Their share in the collection is about 6.6%.
M1 antagonist – antagonists of rat M1 muscarinic receptor; B-score at 10 µM; CHO-M1 cells, Fluo-4 calcium, ACh EC80 antagonist mode; stronger effect = lower value; P08482; 64,000 tested, 3.4% active;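 active = calcium fluorescence response, raw or row-and-column corrected B-score, differing from the plate sample mean either way at a set confidence level, mostly lower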
Her2 expr inh – lowers expression of human Her2 kinase. P04626. SKBR-3 HER2 protein level, AlphaScreen, 18-24 h; stronger effect = lower value. HER2 level % of control, % at 10 µM. 65,000 tested, 0.69% active;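 active = HER2 level under 5% of the carrier-only control; inconclusive = no clear call, values can overlap the other calls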;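 note: 100% = DMSO carrier and 0% = 500 nM PU-H71 HSP90 inhibitor; lower value means stronger loss of Her2 protein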
M1 ag – agonists of M1 muscarinic receptor; B-score at 10 µM; CHO-M1 cells, Fluo-4 calcium fluorescence, agonist mode; stronger effect = higher value; 64,000 tested, 3% active;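 active = fluorescence rise, raw or as B-score row- and column-corrected plate score, outside the 99.7% band of its plate's samples, either direction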
JNK3 inh – JNK3 (human) kinase inhibition | P53779 | AID 746 | 60,000 tested, 0.61% active | inhibition, % at 8 µM | purified JNK3 kinase activity, HTS; in the data active = inhibition above about 17%;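 note: 0% = DMSO and 100% = reference inhibitor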
HEK293 NFkB inh – inhibitors of the PMA/ionomycin-induced NF-kB reporter in HEK293 cells; HEK-293 NF-kB luciferase reporter, luminescence; inhibition, % at 3 µM; 62,000 tested, 0.21% active;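 active = inhibition above the mean of all tested compounds plus 3 SD, cut at about 40% in these data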;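 note: 0% = stimulated DMSO wells and 100% = 10 µM reference inhibitor 5653914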
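Reagent: PMA plus ionomycin mix as NF-kB-activating stimulus. Assay system: NF-kB luciferase reporter HEK-293 cells. Technique: luminescence from luciferase substrate reagent. Incubation: 1 h compound pre-incubation, 16 h PMA/ionomycin at 37 °C. Benchmarks: DMSO only as uninhibited control, 10 µM reference inhibitor as full inhibition. Repeats: tested once.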
BAP1 inh – blocks human BAP1 ubiquitin-AMC hydrolysis. 72,000 tested, 0.48% active. AID 436. recombinant BAP1, Ub-AMC hydrolysis fluorescence kinetic; stronger effect = lower value. calls only at 20 µM. Q92560;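 active = activity remaining at or below 50% of control, provided the compound also passes the data quality filters; inactive = the rest, including low values that fail the filters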;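 note: 100% = DMSO wells rate and 0% = substrate alone blank rate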
Target sequence (Q92560 whole entry, looked up): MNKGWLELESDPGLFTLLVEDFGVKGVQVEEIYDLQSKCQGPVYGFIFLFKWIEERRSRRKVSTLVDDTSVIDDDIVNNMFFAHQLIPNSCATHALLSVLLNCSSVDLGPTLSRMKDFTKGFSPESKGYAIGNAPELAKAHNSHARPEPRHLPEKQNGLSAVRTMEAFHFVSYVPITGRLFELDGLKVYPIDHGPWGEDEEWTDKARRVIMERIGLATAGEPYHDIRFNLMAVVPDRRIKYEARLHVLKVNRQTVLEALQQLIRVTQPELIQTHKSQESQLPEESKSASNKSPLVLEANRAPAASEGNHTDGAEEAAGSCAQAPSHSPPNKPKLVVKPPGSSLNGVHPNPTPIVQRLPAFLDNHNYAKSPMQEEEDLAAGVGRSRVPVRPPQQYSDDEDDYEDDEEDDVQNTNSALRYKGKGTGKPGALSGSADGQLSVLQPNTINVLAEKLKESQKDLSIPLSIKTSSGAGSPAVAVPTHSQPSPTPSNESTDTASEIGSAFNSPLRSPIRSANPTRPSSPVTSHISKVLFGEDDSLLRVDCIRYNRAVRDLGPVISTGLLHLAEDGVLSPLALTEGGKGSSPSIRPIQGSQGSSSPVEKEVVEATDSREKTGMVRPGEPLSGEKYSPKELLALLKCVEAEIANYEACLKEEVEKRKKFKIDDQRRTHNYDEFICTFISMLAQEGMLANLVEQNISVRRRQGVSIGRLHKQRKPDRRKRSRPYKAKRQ
M1 ag confirm – confirmation of rat M1 muscarinic receptor agonists. shares compounds with M1 ag. CHO-M1 cells, Fluo-4 calcium fluorescence, agonist mode; actives lie on both sides. fluorescence change (max-min) at 10 µM. 1,700 tested, 19% active. AID 1488;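 active = fluorescence change differs from the solvent-only DMSO control mean at a set confidence level in both duplicate runs; inconclusive = differs from solvent-only control mean in just one of two runs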;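 note: an EC20 dose of acetylcholine follows compound addition during the same imaging run; raw fluorescence intensity difference in instrument units with no normalization to controls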
M4 agonist ctr – rat M4 muscarinic agonism, M1 counter-screen. shares compounds with M1 ag. CHO M4/Gqi5 cells, Fluo-4 calcium fluorescence, agonist mode; actives lie on both sides. fluorescence change (max-min) at 10 µM. 1,700 tested, 9% active. AID 1741;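 active = fluorescence change differing from the plate's solvent-only control wells at 99.7% confidence in both duplicates, whether higher or lower; inconclusive = differs from solvent controls in only one of two duplicates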
Starred values were filed as active, the others as inactive.

`N#Cc1c(NC(=O)CN2C(=O)C3CC=C(Cl)CC3C2=O)sc2c1CCC2` (configuration not stated) gave BAP1 inh inactive.
N#CC1=C(N)SC(N)=C(C#N)C1CCC1CCCCC1 was read as M1 antagonist 0.0635, Her2 expr inh 61.4, M1 ag 6.31*, JNK3 inh -6.0, HEK293 NFkB inh -5.0, BAP1 inh inactive, M1 ag confirm 12.1 and M4 agonist ctr 16.9.
O=C(O)c1ccccc1-c1ccc(/C=c2\sc3nc4cc(Br)cnc4n3c2=O)o1 was read as M1 antagonist -0.467, Her2 expr inh 54.5, M1 ag 52.8*, M1 ag confirm 136* and M4 agonist ctr inconclusive.
For Cc1cccc(C)c1OCCCCc1c(C)n[nH]c1C the results were M1 antagonist -0.847, Her2 expr inh 85.7, M1 ag 0.137, JNK3 inh -2.2, HEK293 NFkB inh 16.5 and BAP1 inh inactive.
`COc1ccccc1-c1nc(-c2ccccc2)c(-c2ccccc2)[nH]1` gave BAP1 inh inactive.
Screening Cc1ccc(-c2noc(CCC(=O)NCCCN3CCN(c4ccc(F)cc4)CC3)n2)cc1 returned M1 antagonist -2.57*, Her2 expr inh 90.8, M1 ag 5.28*, JNK3 inh -0.7, HEK293 NFkB inh 3.5, BAP1 inh inactive, M1 ag confirm 10.3 and M4 agonist ctr -28.6.
Cc1nn(-c2ccccc2)c(N2CCCC2)c1/C=N/n1cnc2scc(-c3ccccc3)c2c1=O was read as M1 antagonist -2.44*, Her2 expr inh 101.5, M1 ag 9.13*, JNK3 inh -8.1, HEK293 NFkB inh 12.1, M1 ag confirm 5.57 and M4 agonist ctr -14.6.
Screening O=C(NCC(=O)N(Cc1ccccc1)C(C(=O)NC1CCCC1)c1ccco1)c1ccco1 (configuration not stated) returned M1 antagonist -1.48, Her2 expr inh 100.0, M1 ag 9.4*, JNK3 inh 2.8, HEK293 NFkB inh -0.8, BAP1 inh inactive, M1 ag confirm -12.3 and M4 agonist ctr -57.4.
Screening COc1cccc(C2C(N3C(=O)c4ccccc4C3=O)C(=O)N2c2ccc(Br)cc2)c1 (configuration not stated) returned BAP1 inh inactive.
Screening CCN(C(=O)c1cnc(N2CCN(c3ncccn3)CC2)c2ccccc12)c1cccc(Cl)c1 returned M1 antagonist -0.784, Her2 expr inh 52.8, M1 ag 3.32*, JNK3 inh -2.9, HEK293 NFkB inh 20.0, M1 ag confirm -19.3 and M4 agonist ctr inconclusive.
For COc1cccc(N2CCN(C3CCCC(C)C3)CC2)c1 (configuration not stated) the results were M1 antagonist -0.402, Her2 expr inh 122.5, M1 ag 3.58*, JNK3 inh -6.5, HEK293 NFkB inh 7.1, BAP1 inh inactive, M1 ag confirm -11.5 and M4 agonist ctr -23.8.
Screening Cc1cccn2c(=O)c3cc(C(=O)N4c5ccccc5CC4C)n(C)c3nc12 (configuration not stated) returned M1 antagonist -0.324, Her2 expr inh 84.3, M1 ag 0.036, JNK3 inh -1.0, HEK293 NFkB inh 7.0 and BAP1 inh inactive.
For Cc1csc(NC(=O)c2sc3nc(-c4cccs4)ccc3c2N)n1 the results were M1 antagonist -1.29, Her2 expr inh 58.1, M1 ag 54.1*, JNK3 inh 4.3, HEK293 NFkB inh 54.3*, M1 ag confirm inconclusive and M4 agonist ctr inconclusive.
For CC1CC(=O)c2cnc(Nc3cccc(C(F)(F)F)c3)nc2C1 (configuration not stated) the results were M1 antagonist 0.45, Her2 expr inh 113.2, M1 ag 2.95*, JNK3 inh 2.7, HEK293 NFkB inh -2.2, BAP1 inh inactive, M1 ag confirm -4.81 and M4 agonist ctr 0.265.
`COc1cccc(-c2nn(C)c3sc(C(=O)NCc4ccco4)cc23)c1` gave M1 antagonist -1.13, Her2 expr inh 85.5, M1 ag 0.0345, JNK3 inh 7.1 and HEK293 NFkB inh 24.8.

Source: PubChem BioAssay
